Data: PubChem BioAssay
Inconclusive results are not listed.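 How the source made its calls, unless noted: active means growth inhibition above 25% in both replicates, a cutoff set 3 SD above the mean; inconclusive means above 25% in only one replicate; inactive means the rest.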

Experiments:
[1] = S. cerevisiae growth inhibition in permissive medium (OD615), pilot counter-assay for S. cerevisiae lifespan shortening project, permissive growth control (AID 705); settings: OD615, 24 h, at 10 µM, active compounds read high
Outline: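 System: S. cerevisiae with engineered DeaD lifespan system. Medium: SC raffinose/galactose permissive medium. Doses: single compound dose of 10 µM, 0.25% DMSO final. Schedule: 24 h exposure, 30 °C. Measured by: OD615 turbidity read. Read-out: growth inhibition.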

[2] = S. cerevisiae growth inhibition in restrictive medium, OD615, pilot screen, restrictive growth control, yeast lifespan reduction project (AID 706;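 active means growth inhibition above a set limit, 3 SD over mean compound inhibition, in both replicates, cut at about 43% in these data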;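 further: modified DeaD lifespan yeast strain shifted to restrictive glucose medium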); settings: OD615, 48 h, at 10 µM, active compounds read high
Outline: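 Assay system – genetically modified Saccharomyces cerevisiae, DeaD replicative lifespan assay strain · Medium – CSMM-D glucose medium · Doses – 10 µM compound, 0.25% DMSO · Times – 4 h pre-incubation, 48 h exposure at 30 °C · Signal – optical density at 615 nm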

[3] = doxorubicin toxicity protection in MRP-1 cells – H69AR cells, CellTiter-Glo, duplicate, MRP-1 activator project, pilot screen (AID 807;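 active means viability increase at or above a cutoff of the median across tested compounds plus 3 SD, cut at about 8.5% in these data, passing the limit was not always enough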;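 further: compound pretreatment 18-22 h then 72 h combined with doxorubicin; 0% = doxorubicin alone and 100% = vehicle without doxorubicin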); settings: H69AR viability with doxorubicin, CellTiter-Glo luminescence; at 10 µM; active compounds read high
[4] = viability of HCT116 without oncogenic beta-catenin – human colon tumor cells, pilot screen (AID 823;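 active means cell viability at or below a set limit in both duplicate runs, the limit being the all-compound median minus 4 SD, cut at about 23% in these data, passing the limit was not always enough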;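 further: 0% = wells killed by 20 µM Hyamine and 100% = untreated DMSO cell wells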); settings: HCT116 beta-catenin knockout viability, CellTiter-Glo, 60 h; at 10 µM; active compounds read low
[5] = viability of PTEN-null HCT116 cells – cell-based, HCT116 clonal line, CellTiter-Glo, pilot screen (AID 824;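 active means viability at or below 27.92% in each of two runs, the all-compound median minus 4 SD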;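 further: 0% = 20 µM Hyamine control and 100% = vehicle cell control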); settings: HCT116 PTEN-deleted viability, 60 h, at 10 µM, active compounds read low
[6] = RAM pathway blockade in budding yeast – dse1pr::URA3 reporter, 5-FOA selection, pilot screen (AID 869;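 active means inhibition over a set limit, the all-compound mean plus 3 SD, in both replicate runs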;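 further: 0% = DMSO wells with no growth and 100% = 10 µM 1-NA-PP1 with full growth; RAM network block rescues cells from 5-FOA so hits raise OD615 growth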); settings: S. cerevisiae dse1pr::URA3 5-FOA growth, OD615, 2 d; at 10 µM; active compounds read high; strain carries analog-sensitive mutant Cbk1 kinase
[7] = RAM signaling pathway blockade in yeast – S. cerevisiae, Pdr1DBD-CYC8 efflux-inhibited sensitized strain, primary screen (AID 1298;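 active means RAM network inhibition above 8.4% in each of two replicates, 3 SD over the compound average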;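 further: 0% = DMSO untreated cells without growth and 100% = 10 µM 1-NA-PP1 full growth; higher means more yeast growth rescued from 5-FOA killing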); settings: S. cerevisiae cbk1-as DSE1-URA3 strain, 5-FOA growth OD615, 2 d; at 50 µM; active compounds read high

Cn1c(C(=O)NCCN2CCCCCC2)cc2c(=O)n(C)c3ccccc3c21
inactive: growth inhibition [1] -1.66% | growth inhibition [2] 0.56% | viability increase [3] -5.04% | viability [4] 65.7% | viability [5] 74.9% | inhibition [6] 1.29% | RAM network inhibition [7] 5.21%

O=C(NCCn1ccc2ccccc21)C1CCCCC1
inactive: growth inhibition [1] -13.3% | growth inhibition [2] -15.1% | viability increase [3] -0.84% | viability [4] 87.7% | viability [5] 87.2% | inhibition [6] 2.12% | RAM network inhibition [7] 2.92%

Cc1c(NC(=O)c2ccc(F)cc2)c(=O)n(-c2ccccc2)n1C
inactive: growth inhibition [1] -15.9% | growth inhibition [2] -7.79% | viability increase [3] -2.08% | viability [4] 106% | viability [5] 96.6% | inhibition [6] 1.34% | RAM network inhibition [7] 1.21%

CSC(=NS(=O)(=O)c1ccc(C)cc1)SC
inactive: growth inhibition [1] -11% | growth inhibition [2] -20.2% | viability increase [3] -1.03% | viability [4] 94.6% | viability [5] 93.1% | inhibition [6] 2.02% | RAM network inhibition [7] 4.14%

C=CCN1C(=O)C2C(C(=O)NC)C3(C)C=CC2(O3)C1C(=O)NCc1ccc(OC)cc1 (stereo not drawn)
inactive: growth inhibition [1] -5.37% | growth inhibition [2] 3.69% | viability increase [3] 1.33% | viability [4] 103% | viability [5] 99.9% | inhibition [6] 0.89% | RAM network inhibition [7] 0.49%

Cc1ccnc(SCCn2c(N(C)Cc3ccccc3)nc3c2c(=O)n(C)c(=O)n3C)n1
inactive: growth inhibition [1] -15.3% | growth inhibition [2] -13% | viability increase [3] -0.84% | viability [4] 93.3% | viability [5] 88.7% | inhibition [6] -0.475% | RAM network inhibition [7] 5.55%

Cc1ccc(OCCNC(=O)c2ccco2)cc1C
inactive: growth inhibition [1] 0.475% | growth inhibition [2] -5.61% | viability increase [3] -1.46% | viability [4] 102% | viability [5] 101% | inhibition [6] 1.63% | RAM network inhibition [7] -1.46%

CSc1ncccc1C(=O)OCC(=O)c1cc2ccccc2o1
inactive: growth inhibition [1] -12.5% | growth inhibition [2] -20.7% | viability increase [3] 0.25% | viability [4] 85% | viability [5] 93.7% | inhibition [6] 3.42% | RAM network inhibition [7] 4.75%

CCOC(=O)c1c(C)[nH]c(C(=O)CSc2nnnn2-c2ccccc2)c1C
inactive: growth inhibition [1] -7.16% | growth inhibition [2] -0.165% | viability increase [3] -1.88% | viability [4] 100% | viability [5] 93.4% | inhibition [6] 2.31% | RAM network inhibition [7] 1.57%

CCC(=O)c1ccc(OCC(O)CN2C(=O)NC(C)(C)C2=O)cc1 (stereo not drawn)
inactive: growth inhibition [1] -3.58% | growth inhibition [2] -3.1% | viability increase [3] -0.53% | viability [4] 100% | viability [5] 92.8% | inhibition [6] 1.6% | RAM network inhibition [7] 1.09%

Cc1ccc(C)c(C(=O)COC(=O)c2ccc(Br)o2)c1
inactive: growth inhibition [1] -12.9% | growth inhibition [2] -17.1% | viability increase [3] -0.26% | viability [4] 94.2% | viability [5] 86.2% | inhibition [6] 0.38% | RAM network inhibition [7] 1.4%

COCC(C)NC(=O)NC1(C(F)(F)F)Oc2ccc(Cl)cc2O1 (stereo not drawn)
inactive: growth inhibition [1] -10% | growth inhibition [2] -25.1% | viability increase [3] -5.78% | viability [4] 32.7% | viability [5] 38% | inhibition [6] 0.985% | RAM network inhibition [7] 4.1%

COc1ccc(S(=O)(=O)N2CCN(CCO)CC2)cc1-c1nnc2c3ccccc3c(C)nn12
inactive: growth inhibition [1] -4.39% | growth inhibition [2] -6.93% | viability increase [3] -0.85% | viability [4] 101% | viability [5] 101% | inhibition [6] 1.31% | RAM network inhibition [7] 0.95%

O=C1C2C(c3ccccc3)C=CC(c3ccccc3)C2C(=O)N1CCO (stereo not drawn)
inactive: growth inhibition [1] -10.9% | growth inhibition [2] -8.43% | viability increase [3] -3.35% | viability [4] 94.7% | viability [5] 95.3% | inhibition [6] 0.33% | RAM network inhibition [7] 4.03%

CC(=O)c1c(C)nn(C(=O)c2cccs2)c1C
inactive: growth inhibition [1] 1.07% | growth inhibition [2] 5.09% | viability increase [3] -0.49% | viability [4] 91% | viability [5] 106% | inhibition [6] 1.89% | RAM network inhibition [7] -0.62%

COc1ccc(C(=O)Nc2ccc(Cl)cc2C(=O)NCc2ccco2)cc1OC
inactive: growth inhibition [1] -0.55% | growth inhibition [2] -8.55% | viability increase [3] -4.93% | viability [4] 73.4% | viability [5] 68.9% | inhibition [6] 0.625% | RAM network inhibition [7] 7.76%

O=C(O)CCc1ccc(-c2cccs2)n1-c1ccc(C(=O)O)cc1
inactive: growth inhibition [1] -3.21% | growth inhibition [2] 3.42% | viability increase [3] -0.51% | viability [4] 98.7% | viability [5] 93.5% | inhibition [6] 2.39% | RAM network inhibition [7] -0.68%

Cc1ccc(S(=O)(=O)N(CC(=O)N2CCCC2)C2CCCCC2)cc1
inactive: growth inhibition [1] -1.14% | growth inhibition [2] 10.9% | viability increase [3] -1.79% | viability [4] 99% | viability [5] 95% | inhibition [6] 0.685% | RAM network inhibition [7] 2.21%

NC(=O)c1ccsc1NC(=O)C1CCCCC1
inactive: growth inhibition [1] -3.66% | growth inhibition [2] -5.7% | viability increase [3] -0.9% | viability [4] 102% | viability [5] 101% | inhibition [6] 0.965% | RAM network inhibition [7] 0.22%

Cc1sc2ncnc(NCCCO)c2c1C
inactive: growth inhibition [1] -16.1% | growth inhibition [2] -8.24% | viability increase [3] -1.72% | viability [4] 103% | viability [5] 90.5% | inhibition [6] 0.945% | RAM network inhibition [7] 5.49%

CC1CCN(CC(O)COc2ccc(F)cc2)CC1 (stereo not drawn)
inactive: growth inhibition [1] -19.2% | growth inhibition [2] -16.5% | viability increase [3] -0.7% | viability [4] 96.4% | viability [5] 99.5% | inhibition [6] 0.515% | RAM network inhibition [7] 2.56%

CCOC(=O)NC(Nc1ccc(C)cn1)(C(F)(F)F)C(F)(F)F
inactive: growth inhibition [1] 11.5% | growth inhibition [2] 4.23% | viability increase [3] -1.59% | viability [4] 95.2% | viability [5] 100% | inhibition [6] 0.545% | RAM network inhibition [7] 0.7%

COc1ccc(C(=O)N2CCN(c3ccc(C)cc3)CC2)cc1OC
inactive: growth inhibition [1] -10.4% | growth inhibition [2] -14.2% | viability increase [3] -1.27% | viability [4] 103% | viability [5] 90.2% | inhibition [6] 0.81% | RAM network inhibition [7] 3.75%

CCc1nnc(NC(=O)c2cccs2)s1
inactive: growth inhibition [1] -21.3% | growth inhibition [2] -3.98% | viability increase [3] 2.17% | viability [4] 102% | viability [5] 90.1% | inhibition [6] 1.29% | RAM network inhibition [7] 0.32%
